Laboratory results from ChEMBL document CHEMBL1137467, “Synthesis and structure-activity relationships of novel 1-arylmethyl-3-aryl-1H-pyrazole-5-carbohydrazide derivatives as potential agents against A549 lung cancer cells” (Bioorg Med Chem, 2007).
pIC50: −log10 of the molar value. The source made the active and inactive calls. The rule behind the calls is not given here.

Assays:
A549 [1] = experiment: Growth inhibition of human A549 cells after 48 hrs; format: functional, cell-based; details: A549, 24 h, in the assay text read “after 24 hrs” for “after 48 hrs”
[2] = Lipophilicity, log P of the compound; format: physicochemical; details: octanol/water
A549 [3] = experiment: Reduction of cell viability of human A549 cells at 80 uM after 48 hrs by MTT assay; format: functional
How it was run: (§1)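 Compounds dissolved in DMSO, final DMSO below 0.1% (v/v) in culture medium. Cells seeded in 96-well plates and treated at 10–80 μM for 24 or 48 h. Viability by MTT assay with absorbance read at 570 nm. Controls were untreated medium and 0.1% DMSO vehicle.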

A549 [4] = experiment: Growth inhibition of human A549 cells after 24 hrs; format: functional, cell-based; details: A549, 48 h, in the assay text read “after 48 hrs” for “after 24 hrs”; how it was run: as §1
A549 [5] = experiment: Induction of apoptosis in A549 cells assessed as LDH release at 40 uM after 48 hrs; format: functional, cell-based; details: Homo sapiens
How it was run: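 Culture medium collected after 48 h treatment at 40 μM and assayed for LDH release, compared against an untreated control group; n = 3.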

A549 [6] = experiment: Effect on cell morphology in human A549 cells assessed as cell shrinkage at 40 uM after 48 hrs; format: functional, cell-based
How it was run: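 Cells exposed to 40 μM compound for 24 h and 48 h, then inspected under a phase contrast microscope for shrinkage. Untreated cells served as control.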

A549 [7] = experiment: Effect on nuclear fragmentation in human A549 cells at 40 uM after 48 hrs by AO staining method; format: functional, cell-based
How it was run: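 Cells cultured 48 h in fresh medium with 0 or 40 μM compound, then stained with 5 μg/ml acridine orange at room temperature. Chromatin condensation and DNA fragmentation imaged by laser scanning confocal/fluorescence microscopy. Images representative of three independent experiments.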

A549 [8] = experiment: Reduction of cell viability of human A549 cells at 40 uM after 24 hrs by MTT assay; format: functional; how it was run: as §1
A549 [9] = experiment: Reduction of cell viability of human A549 cells at 40 uM after 48 hrs by MTT assay; format: functional; how it was run: as §1

Row | SMILES | pIC50 (A549 [1]) | logP [2] | pIC50 (A549 [4]) | Activity (A549 [3]) [%] | Activity (A549 [5]) | Activity (A549 [6]) | Activity (A549 [7]) | Activity (A549 [8]) [%] | Activity (A549 [9]) [%]
1 | NNC(=O)c1cc(-c2ccccc2)nn1Cc1ccccc1 | 3.36 | 2.73 | – | – | – | – | – | – | –
2 | COc1ccc(-c2cc(C(=O)NN)n(Cc3ccccc3)n2)cc1 | 3.26 | 2.87 | – | – | – | – | – | – | –
3 | COc1ccc(-c2cc(C(=O)NN)n(Cc3ccc(Cl)nc3)n2)cc1 | 3.62 | 2.76 | – | – | – | – | – | – | –
4 | NNC(=O)c1cc(-c2ccc(Cl)cc2)nn1Cc1ccccc1 | 3.63 | 3.24 | 4.41 | – | – | – | – | – | –

Now those with a higher pIC50 (A549 [1]), led by results:

Row | pIC50 (A549 [1]) | logP [2] | pIC50 (A549 [4]) | SMILES | Activity (A549 [3]) [%] | Activity (A549 [5]) | Activity (A549 [6]) | Activity (A549 [7]) | Activity (A549 [8]) [%] | Activity (A549 [9]) [%]
5 | 4.18 | 4.49 | 4.58 | CC(C)(C)c1ccc(Cn2nc(-c3ccccc3)cc2C(=O)NN)cc1 | 15 | Active | Active | Active | 52 | 26
6 | 4.17 | 4.94 | 4.73 | CC(C)(C)c1ccc(Cn2nc(-c3ccc(Cl)cc3)cc2C(=O)NN)cc1 | 13 | Active | – | Active | 52 | 26
7 | 3.92 | 3.12 | 4.52 | NNC(=O)c1cc(-c2ccc(Cl)cc2)nn1Cc1ccc(Cl)nc1 | – | – | – | – | – | –
8 | 3.65 | 2.52 | 4.17 | NNC(=O)c1cc(-c2ccccc2)nn1Cc1ccc(Cl)nc1 | – | – | – | – | – | –
9 | 4.30 | 4.6 | 4.62 | COc1ccc(-c2cc(C(=O)NN)n(Cc3ccc(C(C)(C)C)cc3)n2)cc1 | 6 | Active | – | Active | 52 | 26
